The target in one series is T1, Androgen receptor (Homo sapiens, UniProt P10275).
T1 sequence (P10275 whole entry): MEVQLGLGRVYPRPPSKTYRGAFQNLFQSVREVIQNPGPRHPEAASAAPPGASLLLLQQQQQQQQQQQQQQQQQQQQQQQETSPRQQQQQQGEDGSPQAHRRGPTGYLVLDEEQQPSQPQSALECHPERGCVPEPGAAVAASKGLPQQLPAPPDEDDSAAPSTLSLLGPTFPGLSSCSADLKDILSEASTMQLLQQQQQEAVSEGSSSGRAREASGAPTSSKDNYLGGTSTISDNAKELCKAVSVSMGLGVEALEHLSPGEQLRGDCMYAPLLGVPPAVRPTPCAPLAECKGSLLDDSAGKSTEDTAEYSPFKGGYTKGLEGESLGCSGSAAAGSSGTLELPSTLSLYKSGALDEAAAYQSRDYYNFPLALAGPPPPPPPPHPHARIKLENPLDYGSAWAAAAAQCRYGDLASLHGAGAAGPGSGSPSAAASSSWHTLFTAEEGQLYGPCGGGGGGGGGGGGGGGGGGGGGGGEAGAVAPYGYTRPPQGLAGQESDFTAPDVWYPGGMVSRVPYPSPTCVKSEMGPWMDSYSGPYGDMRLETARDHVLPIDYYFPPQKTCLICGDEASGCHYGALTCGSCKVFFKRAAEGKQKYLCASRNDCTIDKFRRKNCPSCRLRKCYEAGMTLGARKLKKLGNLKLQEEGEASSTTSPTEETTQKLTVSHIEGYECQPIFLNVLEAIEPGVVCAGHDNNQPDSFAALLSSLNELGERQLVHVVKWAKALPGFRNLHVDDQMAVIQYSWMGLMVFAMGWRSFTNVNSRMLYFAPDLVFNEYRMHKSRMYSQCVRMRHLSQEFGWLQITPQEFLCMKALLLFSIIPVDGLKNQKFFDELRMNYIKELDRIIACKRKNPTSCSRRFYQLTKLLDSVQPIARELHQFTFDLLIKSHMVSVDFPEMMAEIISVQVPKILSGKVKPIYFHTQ

The next series has as its target T2, Progesterone receptor (Homo sapiens, UniProt P06401).
T2 sequence (P06401 whole entry): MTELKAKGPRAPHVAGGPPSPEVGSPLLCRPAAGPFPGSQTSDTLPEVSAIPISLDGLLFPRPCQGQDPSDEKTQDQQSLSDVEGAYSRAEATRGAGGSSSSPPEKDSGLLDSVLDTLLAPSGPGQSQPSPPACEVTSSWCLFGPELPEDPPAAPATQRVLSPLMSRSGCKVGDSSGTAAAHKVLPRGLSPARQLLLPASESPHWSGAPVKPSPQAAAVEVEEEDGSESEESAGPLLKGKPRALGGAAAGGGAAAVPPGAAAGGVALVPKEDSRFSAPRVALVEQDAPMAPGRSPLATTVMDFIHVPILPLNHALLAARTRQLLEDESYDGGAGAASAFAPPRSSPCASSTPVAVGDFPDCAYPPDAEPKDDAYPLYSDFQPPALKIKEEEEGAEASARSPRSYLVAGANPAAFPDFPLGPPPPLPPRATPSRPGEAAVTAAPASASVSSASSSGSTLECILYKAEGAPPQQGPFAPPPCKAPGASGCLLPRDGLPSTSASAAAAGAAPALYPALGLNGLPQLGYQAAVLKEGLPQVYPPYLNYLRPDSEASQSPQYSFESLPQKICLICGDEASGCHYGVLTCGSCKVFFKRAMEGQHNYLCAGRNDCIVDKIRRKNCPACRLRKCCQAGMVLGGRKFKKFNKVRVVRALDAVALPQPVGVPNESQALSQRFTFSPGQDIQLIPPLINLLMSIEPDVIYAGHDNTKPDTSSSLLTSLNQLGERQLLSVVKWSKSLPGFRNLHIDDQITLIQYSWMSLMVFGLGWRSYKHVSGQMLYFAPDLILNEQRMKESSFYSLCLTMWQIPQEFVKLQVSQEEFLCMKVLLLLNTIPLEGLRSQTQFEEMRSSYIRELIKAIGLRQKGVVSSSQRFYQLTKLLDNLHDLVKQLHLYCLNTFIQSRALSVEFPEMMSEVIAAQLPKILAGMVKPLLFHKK
As to the kind of experiment: Antagonist activity at human PR expressed in human T47D cells assessed as inhibition of progesterone induced alkaline phosphatase. It counts as functional, cell-based.

The nature of series [1]: Plasma clearance in cynomolgus monkey at 1 mg/kg, iv. It counts as ADME, organism-based, Macaca fascicularis. Also noted: dose 1 mg/kg, route intravenous.
Series [2] can be described thus: Half life in cynomolgus monkey at 1 mg/kg, iv. It counts as ADME, organism-based, Macaca fascicularis. Details: dose 1 mg/kg, route intravenous. The following applies: in vivo.
Series [3] can be described thus: Stability in rat liver microsome assessed as half life. It counts as ADME. Conditions: liver microsomes. The gist of the method:
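Female rat, cynomolgus monkey and human liver microsome stability; half-life (min) reported.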
Background: Microsomes from liver hold many membrane-bound enzymes, among them those of drug oxidation.

The nature of series [4]: Cmax in cynomolgus monkey at 5 mg/kg, po. The following applies: in vivo. It counts as ADME, organism-based, Macaca fascicularis. Details: dose 5 mg/kg, route oral.
The next series concerns Rhesus monkey. As to the kind of experiment: Effect on functionalis KI67 assessed as number of KI67 labeled cells of rhesus monkey. It counts as functional, Macaca mulatta. The gist of the method: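 Adult female rhesus macaques (n=3) with regular cycles dosed 10 mg/(kg·day) po in 2% Tween 80/0.5% methylcellulose with cherry flavoring for 28 days from cycle day 2. Serum estradiol and progesterone measured every 3 days. Necropsy on day 28. Uterine weights are of half the uterus; KI-67 and mitotic indices counted per 1000 cells. Values given as mean ± SE.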

The nature of series [5]: Volume of distribution at steady state in cynomolgus monkey at […], iv. It counts as ADME, organism-based, Macaca fascicularis. Also noted: dose 0.25 mg/kg, route intravenous. Conditions: in vivo, read-out: Vdss.
The nature of series [6]: AUC (0 to infinity) at steady state in cynomolgus monkey at 1 mg/kg, iv. It counts as ADME, organism-based, Macaca fascicularis. Also noted: time infinity, dose 1 mg/kg, route intravenous. Conditions: plasma.
The nature of series [7]: Drug level in cynomolgus monkey at 1 mg/kg, iv. It counts as ADME, organism-based, Macaca fascicularis. Details: dose 1 mg/kg, route intravenous. The following applies: in vivo.
Series [8] in a line: Half life in Sprague-Dawley rat at 5 mg/kg, po. It counts as ADME, organism-based. Details: dose 5 mg/kg, route oral. Conditions: in vivo. The essentials: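 Female Sprague–Dawley rats dosed as 1-in-4 cassette or discrete studies. iv in DMSO/PEG200 20:80; po in aqueous 2% Tween 80/0.5% methyl cellulose. Parameters reported: C0, Cmax, t1/2, plasma clearance, Vss, AUC0-inf and %F.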

A further series has as its system Cynomolgus monkey. As to the kind of experiment: Inhibition of ovulation in cynomolgus monkey assessed as basal level of progesterone at 10 mg/kg. It counts as functional, organism-based. The following applies: Macaca fascicularis. Also noted: dose 10 mg/kg. The gist of the method: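 Normally cycling cynomolgus monkeys dosed orally, daily at 1, 3 or 10 mg/kg (n=4–6) or vehicle (n=2), in 2% Tween 80/0.5% methylcellulose for 30 days from cycle day 2. Serum sampled three times weekly; progesterone measured by radioimmunoassay to detect a luteal-phase rise as the sign of ovulation.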

As usually defined, the pIC50 is the IC50 on a negative log10 scale, so that one unit is a factor of ten. As a reminder, the clearance is the rate of elimination divided by the concentration. What is called half-life is how long it takes for the measured level to halve. By Cmax is commonly meant the peak of the concentration-time curve. A word on the AUC(0-inf): it is total exposure, with the tail of the curve extrapolated.

Molecules are shown by their SMILES. pIC50: −log10 of the molar value. Calls of active or inactive are those of the source. The calls are words filed in the database; no cut-off is given here.

Consider `Cn1c(C#N)ccc1-c1cc(F)c2c(c1)C(C)(C)C(=O)N2`, for which the pIC50 at Androgen receptor was 6.71; at Progesterone receptor, 8.30. Also, the clearance in series [1] came to 7 mL/min/kg. For the same compound, the values for the half-life in series [2], in [3] and in series [8] were 7.8 h, 0.433 h and 9.3 h, respectively. Besides, the Cmax in series [4] came out at 179 ng/mL. Further, the Activity with Rhesus monkey was 105. Moreover, the Vd in series [5] turned out to be 3.9 L/kg. Also, the AUC(0-inf) in series [6] was determined as 2360 ng·h/mL. The compound further displayed a C0 in [7] of 856 ng/mL. For the same compound, the result with Cynomolgus monkey was Active.

The values are drawn from ChEMBL document CHEMBL1144664, “Design, synthesis, and SAR of new pyrrole-oxindole progesterone receptor modulators leading to 5-(7-fluoro-3,3-dimethyl-2-oxo-2,3-dihydro-1H-indol-5-yl)-1-methyl-1H-pyrrole-2-carbonitrile (WAY-255348)” (J Med Chem, 2008).
